This excerpt belongs to a sample that is enriched for hits.
HUVEC inhibit: inhibitors of human endothelial cell proliferation; HUVEC proliferation, CellTiter-Glo luminescence, 72 h; hits give low values; viability, % at 10 µM (by protocol); hit rate 1.1% among 86,000; AID 648;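 active means viability at or below 30%; inactive means viability above 30%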
H69AR growth 86K: growth inhibitors of human H69AR lung tumor cells | AID 598 | viability, % at 10 µM | hit rate 6% among 85,000 | H69AR lung tumor viability, ATP luminescence, 72 h; hits give low values;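 active means viability at or below 40%; inactive means viability above 40%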;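 further: multidrug resistant small cell line overexpressing MRP-1 efflux transporter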
HCT116 bCat-KO: beta-catenin-lacking colon tumor cell growth suppression; hit rate 1.5% among 140,000; HCT116 beta-catenin knockout viability, CellTiter-Glo, 60 h; hits give low values; viability, % at 10 µM;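 active means viability at or under a set limit, the compound median less 4 SD, cut at about 6% in these data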
PTEN del growth: PTEN-deleted cell growth suppression; viability, % at 10 µM; hit rate 1.2% among 140,000; AID 827; HCT116 PTEN-null viability, CellTiter-Glo, 60 h; hits give low values;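 active means viability at or below a set limit, 4 SD under the median of all tested compounds, cut at about 3.7% in these data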;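 further: PTEN knockout HCT116 line with beta catenin targeted HCT116 as companion control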
Lung fibro prol: blocks proliferation of human lung fibroblasts | LL 47 human lung fibroblast viability, ATP luminescence; hits give low values | viability, % at 10 µM | hit rate 1.1% among 85,000 | AID 719;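 active means viability at or below 50% in the single dose screen; inactive means viability above 50%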;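 further: compound exposure lasted 72 h before the ATP readout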
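Material: human lung fibroblast line LL 47, low passage; Evaluation: viability percentage against median untreated-cell control; Buffer or medium: 15% FBS in IMEM; Incubation: 72 h compound exposure at 37 °C after overnight plating; Dosing: 0.1% DMSO in all compound wells; Measured by: CellTiter-Glo luminescence.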
PTK2B oligo ant: blocks oligomerization of human Pyk2 in cells; Q293 cells, Pyk2 FERM NanoBiT luminescence; hits give low values; z-score (the deposit names both 25 µM and 10 µM); hit rate 0.83% among 99,000;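 active means Z-score of -3 or lower, scaled per plate to the spread of control and sample wells; inactive means z-score above -3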;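 further: negative z-score means lost luminescence so less FERM oligomerization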
Target sequence (Q14289 whole entry, looked up): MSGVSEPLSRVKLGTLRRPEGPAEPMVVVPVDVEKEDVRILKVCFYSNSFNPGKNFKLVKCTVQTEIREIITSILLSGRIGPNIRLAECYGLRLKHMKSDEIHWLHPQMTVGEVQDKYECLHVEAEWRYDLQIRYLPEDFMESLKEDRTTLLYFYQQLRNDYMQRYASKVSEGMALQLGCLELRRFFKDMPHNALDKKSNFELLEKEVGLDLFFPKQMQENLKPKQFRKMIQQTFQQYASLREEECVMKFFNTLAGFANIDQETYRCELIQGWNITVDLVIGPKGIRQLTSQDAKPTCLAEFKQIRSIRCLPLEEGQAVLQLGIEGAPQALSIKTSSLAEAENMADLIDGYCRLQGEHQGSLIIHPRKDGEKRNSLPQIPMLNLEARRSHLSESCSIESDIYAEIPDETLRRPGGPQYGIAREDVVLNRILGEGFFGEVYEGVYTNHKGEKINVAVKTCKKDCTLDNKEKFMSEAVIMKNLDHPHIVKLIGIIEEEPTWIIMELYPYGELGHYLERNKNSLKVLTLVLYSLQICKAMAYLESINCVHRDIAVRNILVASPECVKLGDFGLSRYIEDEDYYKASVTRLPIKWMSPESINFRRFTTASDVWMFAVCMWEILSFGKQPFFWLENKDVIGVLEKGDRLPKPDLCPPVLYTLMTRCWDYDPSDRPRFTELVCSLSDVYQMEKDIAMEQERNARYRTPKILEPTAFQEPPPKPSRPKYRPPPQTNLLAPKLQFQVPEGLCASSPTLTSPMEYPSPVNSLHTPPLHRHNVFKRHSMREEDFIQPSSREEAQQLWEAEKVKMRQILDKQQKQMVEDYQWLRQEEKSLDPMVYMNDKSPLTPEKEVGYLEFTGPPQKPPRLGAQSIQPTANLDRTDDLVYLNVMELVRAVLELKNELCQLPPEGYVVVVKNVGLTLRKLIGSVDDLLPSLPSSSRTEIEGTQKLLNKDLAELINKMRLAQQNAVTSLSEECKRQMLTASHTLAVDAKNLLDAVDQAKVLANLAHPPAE
A number is an active result; i = inactive; nt = no result given.

SMILES	HUVEC inhibit	H69AR growth 86K	HCT116 bCat-KO	PTEN del growth	Lung fibro prol	PTK2B oligo ant
COc1ccc(S(=O)(=O)N2CCN(c3ccccc3OC)CC2)cc1OC	i	i	i	i	i	i
CCCCCOc1ccc(C(=O)NCC(=O)NCC(=O)OCC)cc1	i	24.6	i	i	i	i
CCOC(=O)NC1(Nc2ccc(Cl)cn2)Oc2ccccc2O1	i	28.2	i	i	i	nt
CCOc1ccccc1NC(=O)CSc1nnnn1-c1ccc(C(=O)OC)cc1	i	i	i	i	i	i
CN(Cc1ccccc1)C(=O)CC(c1ccccc1)c1cc(Cl)ccc1O (stereo unspecified)	nt	nt	i	i	nt	i
Cc1oc(-c2ccc(Cl)cc2)nc1CN1CCC(C(=O)N2CCN(c3ccccn3)CC2)CC1	i	i	nt	nt	i	nt
C=CCN1C(=O)C(C)(C)N(C(C)=O)c2ccccc21	nt	nt	i	i	nt	nt
O=C(OCC(=O)N1CCN(c2ccccc2)CC1)C1=COCCO1	i	34.0	i	i	i	i
Cc1c(C(=O)c2no[n+]([O-])c2C(=O)c2cnn(C)c2C)cnn1C	i	1.8	i	i	i	i
O=C1CC(c2ccccc2)n2nc(NC(=O)c3ccccn3)nc2N1 (stereo unspecified)	i	29	i	i	i	i
CCN(CC)S(=O)(=O)c1ccc2nnn(OCC(=O)Nc3cccc(C#N)c3)c2c1	i	5.3	i	i	i	i
Cc1cc(Cl)c(S(=O)(=O)N2CCCCCC2)cc1OCC(N)=O	i	i	i	i	i	i
COc1ccccc1CN=Cc1[nH]c2ccc(Br)c(Cl)c2c1O	i	25.4	i	i	i	i
COc1cc(C(=O)N2CCN(c3ccc(C)cc3C)CC2)cc(OC)c1OC	i	19.1	i	i	i	nt
Cc1cc(Cl)c(S(=O)(=O)N2CCSCC2)cc1OCC(=O)NC1CCCCC1	i	i	i	i	i	-3.68
Cc1ccc(C2CC(c3cccs3)=NN2C(=O)CSC2=NN3CCCC(=O)N=C3S2)cc1 (stereo unspecified)	i	11.2	i	i	i	nt
COc1ccc2oc(C(=O)OCC(=O)NCCN3C(=O)CSC3=O)c(C)c2c1	nt	nt	i	i	nt	nt
COc1ccc(Cn2c(-c3ccc(C)cc3)nc3c(c(=O)c4ccccc4n3C)c2=O)cc1	nt	nt	i	i	nt	nt
O=C(Nc1nnc(-c2ccc(Cl)cc2)o1)c1nc2ccccc2s1	i	17	i	i	i	nt
Cc1nc2ccc(NC(=O)Cc3ccc4c(c3)OCCO4)cc2s1	nt	nt	i	i	nt	nt
CC(=O)c1c(C)nc(-c2ccccc2)n1O	i	i	i	i	i	i
Cc1ccc(C(=O)c2ccc([N+](=O)[O-])cc2)cc1	i	i	i	i	i	i
CO/N=C/c1ccc(Sc2ccc(C)cc2)c([N+](=O)[O-])c1	i	i	i	i	i	i
O=C(NCc1ccc2c(c1)OCO2)c1ccc(=O)[nH]c1	i	i	i	i	i	i
COc1ccc(-c2cc3nc(C)cc(N4CC(C)CC(C)C4)n3n2)cc1 (stereo unspecified)	i	i	i	i	i	i
SMILES	HUVEC inhibit	H69AR growth 86K	HCT116 bCat-KO	PTEN del growth	Lung fibro prol	PTK2B oligo ant
O=C(CSc1nnnn1-c1cccc2ccccc12)Nc1ccc(N2CCOCC2)c(Cl)c1	i	i	i	i	i	-3.3
Cc1cc(C)c2c(=O)n(CC(=O)N3CCC(Cc4ccccc4)CC3)sc2n1	i	4.8	1.4	i	i	nt
CCN(CC)CC(=O)Nc1ccc(-c2nc3cc(NC(=O)CN(CC)CC)ccc3o2)cc1	i	i	i	i	44	i
N#C/C(=C\c1cccnc1)C(=O)NC1CCCCC1	nt	nt	i	i	nt	nt
CCC(CC)C1C(C#N)=C(N)Oc2n[nH]c(C)c21 (stereo unspecified)	i	13	i	i	i	i
Cc1ccc(-c2nc3ccccc3[nH]2)cc1NC(=O)c1ccc2c(c1)OCO2	nt	nt	i	i	nt	i
O=C(CN1C(=O)S/C(=C/c2ccncc2)C1=O)N1CCOCC1	nt	nt	i	i	nt	nt
NC(=O)c1ccc(NC(=O)COC(=O)c2cccc(Oc3ccccc3)c2)cc1	nt	nt	i	i	nt	nt
O=c1ccn(Cc2ccccc2)c(=O)n1Cc1ccccc1	i	i	i	i	i	i
CCOC(=O)c1sc(NCC2CCCO2)nc1C (stereo unspecified)	i	i	i	i	i	i
COCC(C)NC(=O)NC1(C(F)(F)F)Oc2ccc(Cl)cc2O1 (stereo unspecified)	i	22.8	i	i	i	i
COc1cccc(-c2nc(NCC3CCCO3)c3ccccc3n2)c1O (stereo unspecified)	i	32	i	i	i	i
O=c1cc(/C=C/c2ccccc2)oc2ccccc12	nt	nt	i	i	nt	i
CC1(C)CC(=O)C2=C(C1)NC(Nc1nc3ccccc3o1)=NC21CCCC1	i	i	i	i	i	i
OC(CNc1ccccc1)COc1ccc(OCC(O)CNc2ccccc2)cc1 (stereo unspecified)	nt	nt	1.7	1.6	nt	i
O=C(NC1CCCC1)c1ncn[nH]1	nt	nt	i	i	nt	i
CCCCCCn1c(C)nc2c(c1=O)c1nc3ccccc3nc1n2/N=C/c1ccco1	17.8	3.8	i	i	i	i
CC1(C)Cc2ccccc2C(NNC(=O)c2ccccn2)=N1	i	30	i	i	46	i
Cc1ccc(C(=O)CC2(O)C(=O)N(C)c3ccc(Br)cc32)c(C)c1 (stereo unspecified)	i	36.4	i	i	i	nt
Cc1cc(=O)[nH]c(N=N/C(=N/Nc2ccc(O)cc2)c2ccccc2)n1	i	31.7	i	i	i	i
COC(=O)c1ccc(C(=O)Nc2ccc(N)cc2N)cc1	i	1.9	i	i	i	i
CCOC(=O)c1sc2nc(SCC#N)n(CC3CCCO3)c(=O)c2c1C (stereo unspecified)	i	i	6.0	i	i	i
CCOc1ccc(C(=O)Nc2cc(-c3nc4ccccc4[nH]3)ccc2C)cc1[N+](=O)[O-]	nt	nt	i	i	nt	i
O=C(CCCNC(=O)/C(=C/c1ccc(F)cc1)NC(=O)c1ccccc1)OCc1ccccc1	nt	nt	i	i	nt	nt
CCOC(=O)/C(C#N)=C\C1=C(N2CCCC2)CC(C)(CC)OC1 (stereo unspecified)	i	36	i	i	i	i
SMILES	HUVEC inhibit	H69AR growth 86K	HCT116 bCat-KO	PTEN del growth	Lung fibro prol	PTK2B oligo ant
CCOc1ccc(C(=O)NN2C(=O)C3C4C=CC(O4)C3C2=O)cc1 (stereo unspecified)	nt	nt	i	i	nt	i
N#CC1=C(N)Oc2cc3ccccc3cc2C1c1cccs1 (stereo unspecified)	i	21.0	i	i	i	i
Clc1ccc(Nc2nc3ccccc3n3nnnc23)cc1	i	i	i	i	i	i
O=C(N/N=C/c1ccccn1)c1cc(-c2ccc(Cl)cc2)nc2ccccc12	nt	nt	3.7	3.2	nt	i
O=c1c2ccccc2nnn1CSc1nnc(COc2ccc(Cl)cc2)n1Cc1ccco1	i	i	i	i	i	i
OC(CNCCc1ccc(C(F)(F)F)cc1)COc1cccc2ccccc12 (stereo unspecified)	nt	nt	1.7	1.7	nt	nt
Cc1c(C(=O)Nc2ccncc2)sc2nc(-c3ccccc3)cn12	i	i	i	i	i	nt
Cc1cc(=O)[nH]c(SCC(=O)Nc2ccc(Br)cc2)c1C#N	i	31	i	i	i	i
